Laboratory results taken from ChEMBL document CHEMBL1125379, “Binding of phenylalkylamine derivatives at 5-HT1C and 5-HT2 serotonin receptors: evidence for a lack of selectivity” (J Med Chem, 1992).

Key:
[1] = target: T1, 5-hydroxytryptamine receptor 2C (Rattus norvegicus, UniProt P08909); experiment: Binding affinity towards 5-hydroxytryptamine 1C receptor from frontal cortical regions of male Sprague-Dawley rat homogenates, using [3H]mesulergine as radioligand
T1 sequence (P08909 whole entry): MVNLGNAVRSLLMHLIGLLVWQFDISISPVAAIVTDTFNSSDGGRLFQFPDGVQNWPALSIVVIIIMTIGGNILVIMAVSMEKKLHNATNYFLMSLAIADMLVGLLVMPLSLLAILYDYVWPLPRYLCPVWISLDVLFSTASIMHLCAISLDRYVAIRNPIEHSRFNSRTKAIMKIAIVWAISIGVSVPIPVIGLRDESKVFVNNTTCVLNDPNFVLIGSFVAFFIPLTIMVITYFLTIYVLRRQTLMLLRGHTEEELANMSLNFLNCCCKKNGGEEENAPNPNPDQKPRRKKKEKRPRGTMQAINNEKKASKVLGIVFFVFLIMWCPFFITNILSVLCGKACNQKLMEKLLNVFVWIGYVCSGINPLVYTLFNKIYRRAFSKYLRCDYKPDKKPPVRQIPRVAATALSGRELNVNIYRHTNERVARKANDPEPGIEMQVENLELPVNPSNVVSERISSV
Outline: (§1)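 Male Sprague–Dawley rat frontal cortex membranes were washed in Tris/EDTA/MgCl2 pH 7.4 with a 37 °C preincubation and resuspended with ascorbate and pargyline. Each tube held 10 mg wet tissue, 1 nM [3H]mesulergine and 100 nM spiperone to block 5-HT2 sites. Nonspecific binding was set with 1 μM mianserin. Tubes were incubated 15 min at 37 °C, in triplicate, then filtered. Ki = IC50/(1+D*/KD*).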

[2] = target: T2, Serotonin 2 (5-HT2) receptor (Rattus norvegicus, UniProt P30994+P08909+P14842); experiment: Binding affinity towards 5-hydroxytryptamine 2 receptor from frontal cortical regions of male Sprague-Dawley rat homogenates, using [3H]ketanserin as radioligand
Outline: (§2)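 Male Sprague–Dawley rat frontal cortex membranes were washed in 50 mM Tris, 0.5 mM EDTA, 10 mM MgCl2, pH 7.4, and resuspended with 0.1% ascorbate and 10^-6 M pargyline. Each tube held 5 mg wet tissue and 0.4 nM [3H]ketanserin. Nonspecific binding was set with 1.0 μM cinanserin. Tubes were incubated 15 min at 37 °C, in triplicate, then filtered on PEI-soaked glass fiber. Ki came from IC50 via Cheng–Prusoff, using the saturation KD.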

[3] = target: Serotonin 2 (5-HT2) receptor (Rattus norvegicus) (UniProt P30994+P08909+P14842); experiment: 5-HT1C selectivity was defined as the ratio between Ki(5-HT2)/Ki(5-HT1C); assay type: protein assay
Outline: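 Ratio of Ki values from rat frontal cortex competition assays. For 5-HT2: 0.4 nM [3H]ketanserin, with 1 μM cinanserin nonspecific. For 5-HT1C: 1 nM [3H]mesulergine plus 100 nM spiperone, with 1 μM mianserin nonspecific. Both were run 15 min at 37 °C in triplicate. Ki = IC50/(1+D*/KD*).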

[4] = target: T1, 5-hydroxytryptamine receptor 2C; experiment: Compound was tested for binding affinity towards 5-hydroxytryptamine 1C receptor from frontal cortical regions of male Sprague-Dawley rat homogenates, using [3H]mesulergine as radioligand; outline: as §1
[5] = target: T2, Serotonin 2 (5-HT2) receptor; experiment: Compound was tested for binding affinity towards 5-hydroxytryptamine 2 (5-hydroxytryptamine-2) receptor from frontal cortical regions of male Sprague-Dawley rat homogenates, using [3H]-ketanserin as radioligand; outline: as §2

Chain of Serotonin 2 (5-HT2) receptor (Rattus norvegicus) (P14842 whole entry, looked up, one chain of several): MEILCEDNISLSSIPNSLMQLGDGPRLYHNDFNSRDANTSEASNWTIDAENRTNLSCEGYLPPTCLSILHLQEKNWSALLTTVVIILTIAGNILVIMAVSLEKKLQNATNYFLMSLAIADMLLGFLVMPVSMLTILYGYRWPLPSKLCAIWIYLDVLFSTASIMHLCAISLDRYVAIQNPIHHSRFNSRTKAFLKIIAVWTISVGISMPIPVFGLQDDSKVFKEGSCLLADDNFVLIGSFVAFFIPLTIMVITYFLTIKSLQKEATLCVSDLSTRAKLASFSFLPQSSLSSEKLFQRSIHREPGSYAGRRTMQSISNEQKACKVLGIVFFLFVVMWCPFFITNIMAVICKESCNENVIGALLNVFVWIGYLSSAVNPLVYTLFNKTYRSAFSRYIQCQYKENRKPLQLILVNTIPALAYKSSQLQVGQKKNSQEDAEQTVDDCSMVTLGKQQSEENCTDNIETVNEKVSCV
Chain of Serotonin 2 (5-HT2) receptor (Rattus norvegicus) (P30994 whole entry, looked up, one chain of several): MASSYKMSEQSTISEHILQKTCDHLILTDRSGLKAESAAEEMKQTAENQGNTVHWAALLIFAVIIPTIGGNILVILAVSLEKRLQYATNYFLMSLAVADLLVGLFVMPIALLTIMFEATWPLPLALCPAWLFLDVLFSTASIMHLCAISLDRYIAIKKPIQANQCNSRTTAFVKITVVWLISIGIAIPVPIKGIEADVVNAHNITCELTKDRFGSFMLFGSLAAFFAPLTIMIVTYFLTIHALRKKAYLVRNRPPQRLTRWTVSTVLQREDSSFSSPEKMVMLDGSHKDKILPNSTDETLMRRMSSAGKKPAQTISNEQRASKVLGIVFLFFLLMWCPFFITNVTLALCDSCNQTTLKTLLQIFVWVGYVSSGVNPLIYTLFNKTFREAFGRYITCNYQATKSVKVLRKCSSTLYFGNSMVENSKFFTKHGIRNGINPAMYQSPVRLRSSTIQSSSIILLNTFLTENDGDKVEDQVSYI

In the case of `COc1cc(C)ccc1CC(C)N` (stereo unspecified), the Ki [1] is reported as 610 nM, the Ki [2] is reported as 1435 nM and the Selectivity [3] is reported as 2.
Compound `COc1cc(I)ccc1CC(C)N` (stereo unspecified) has a Ki [1] of 130 nM, a Ki [2] of 580 nM and a Selectivity [3] of 5.
For `CCCc1cc(OC)c(CC(C)N)cc1OC` (stereo unspecified), the Ki [1] was 14 nM and the Selectivity [3] was 5.
In the case of `CCOc1cc(OC)c(CC(C)N)cc1OC` (stereo unspecified), the Ki [1] is reported as 2300 nM and the Selectivity [3] is reported as 1.
`COc1cc(Br)ccc1CC(C)N` (stereo unspecified) showed a Ki [1] of 100 nM, a Ki [2] of 830 nM and a Selectivity [3] of 8.
Work on `COc1cc(C)ccc1CCN` yielded a Ki [1] of 110 nM, a Ki [2] of 825 nM and a Selectivity [3] of 7.
In the case of `COc1ccc(OC)c(CC(C)N)c1` (stereo unspecified), the Ki [1] is reported as 1220 nM.
Work on `CC(N)Cc1ccc(OC(=O)c2ccccc2)cc1` (stereo unspecified) yielded a Ki [4] of 1210 nM.
`CCCOC(=O)c1cc(OC)c(CC(C)N)cc1OC` (stereo unspecified) was tested, and the Ki [1] was over 10000 nM and the Selectivity [3] was under 1.
`CC(N)Cc1ccc(Br)cc1` (stereo unspecified) gave a Ki [1] of 1480 nM.
`COc1cc(CC(C)N)c(OC)cc1I` (stereo unspecified) showed a Ki [1] of 30 nM and a Selectivity [3] of 0.6.
`CCCc1ccc(CC(C)N)cc1` (stereo unspecified) showed a Ki [4] of 1250 nM, a Ki [5] of 2345 nM and a Selectivity [3] of 2.
`CCOc1ccc(CC(C)N)cc1` (stereo unspecified) showed a Ki [4] of over 10000 nM and a Ki [2] of over 10000 nM.
Compound `CCCNC(C)Cc1cc(OC)c(Br)cc1OC` (stereo unspecified) has a Ki [1] of over 10000 nM, a Ki [2] of 2460 nM and a Selectivity [3] of under 1.
`CCCCc1cc(OC)c(CC(C)N)cc1OC` (stereo unspecified) showed a Ki [1] of 26 nM and a Selectivity [3] of 2.
Work on `COc1cccc(Br)c1CC(C)N` (stereo unspecified) yielded a Ki [1] of 1560 nM, a Ki [2] of over 10000 nM and a Selectivity [3] of over 6.
With `COc1ccc(CC(C)N)c(OC)c1` (stereo unspecified) the Ki [1] was 4480 nM, the Ki [2] was over 10000 nM and the Selectivity [3] was over 2.
`Cc1ccc(CC(C)N)cc1` (stereo unspecified) was tested, and the Ki [4] was over 10000 nM and the Ki [5] was over 10000 nM.
In the case of `CNC(C)Cc1cc(OC)c(Br)cc1OC` (stereo unspecified), the Ki [1] is reported as 98 nM, the Ki [2] is reported as 80 nM and the Selectivity [3] is reported as 1.
`COc1cc(Br)ccc1CCN` showed a Ki [1] of 220 nM, a Ki [2] of 1030 nM and a Selectivity [3] of 5.
Work on `CNC(C)Cc1ccc(C)cc1OC` (stereo unspecified) yielded a Ki [1] of 1480 nM.
Work on `CCCc1ccc(CC(C)NC)cc1` (stereo unspecified) yielded a Ki [1] of 1930 nM, a Ki [2] of 2525 nM and a Selectivity [3] of 1.
